Results from different studies.
Lines come from different studies, so protocols differ.
Target: Fibroblast growth factor receptor 1 (FGFR1, Homo sapiens, UniProt P11362)

| Structure (SMILES) | effect on | technique | concentration | remaining binding [%] |
| --- | --- | --- | --- | --- |
| F[C@@H]1CCN(c2nccc(-c3cnn4ncccc34)n2)C1 | binding |  | 1 µM | 87 |
| CNC(=O)Nc1ccc2c(c1)CC[C@@]21OC(=O)N(CC(=O)N(Cc2ccc(F)cc2)[C@@H](C)C(F)(F)F)C1=O | cell-free assay | competition with immobilised ligand | 1 µM | 82 |
| O=C(NCCCN1CCOCC1)c1ccc(Nc2nccc(-c3cc4ccccc4s3)n2)cc1 | binding | competition with immobilised ligand | 1 µM | 88 |
| Cc1nc(C2CCN(C(=O)c3ccc(OC(F)(F)F)cc3N)CC2)c2ncc(N3CCN(C)CC3)cc2n1 | cell-free assay | competition with immobilised ligand | 1 µM | 100 |
| CNC(=O)[C@@H]1CC[C@@H](n2c(-c3ccc4cnccc4c3)nc3ccc(C(=O)NCc4cccc(C(N)=O)c4)cc32)C1 | binding | competition with immobilised ligand | 1 µM | 90 |
| Cc1cnc(Nc2ccc(C(=O)N3CCC(N4CCCC4)CC3)cc2)nc1-c1cc2ccccc2s1 | binding | competition with immobilised ligand | 1 µM | 10 |
| COc1ncc2cc3ccccc3nc2c1C#N | cell-free assay | competition with immobilised ligand | 5 µM | 73 |
| COc1cccc(CNC(=O)c2nc3scc(COCc4ccc(C(=O)O)cc4)c3c(=O)[nH]2)c1 | cell-free assay | competition with immobilised ligand | 1 µM | 86.5 |
| CN(C)c1nccc(-c2cnn3ncccc23)n1 | binding |  | 1 µM | 100 |
| C=CC(=O)N1CCC(C(=O)NCC(=O)N2CCN(c3nc(-c4cnc(N)nc4C(F)F)nc(N4CCOCC4)n3)CC2)CC1 | binding | competition with immobilised ligand | 1 µM | 100 |
| C[C@H]1CCN(c2nccc(-c3cnn4ncccc34)n2)C1 | binding |  | 1 µM | 100 |
| CN(C)c1ncnc(-c2ccc3nc(Nc4cc(CN5CCN(C(=O)CC(F)(F)F)CC5)ccn4)[nH]c3c2)c1Cl | cell-free assay | competition with immobilised ligand | 1 µM | 100 |
| O=C(Nc1c[nH]nc1C(=O)NC1CCNCC1)c1cc(F)cc(F)c1 | binding | competition with immobilised ligand | 1 µM | 100 |
| O=C(O)[C@H]1[C@H](Cn2nnc3ccccc3c2=O)CC[C@@H]1C(=O)c1ccc(OCCC2CCOCC2)cc1 | cell-free assay | competition with immobilised ligand | 1 µM | 98 |
| N[C@@H]1CCN(c2nccc(-c3cnn4ncccc34)n2)C1 | binding |  | 1 µM | 96 |
| CN(C)C(=O)Cn1cc(-c2nc([C@@](C)(c3ccc(-c4cnc(N)nc4)cc3)C3CC3)no2)cn1 | cell-free assay | competition with immobilised ligand | 1 µM | 95 |
| COc1ccnn2ncc(-c3ccnc(N(C)C)n3)c12 | binding |  | 1 µM | 86 |
| O=C(c1ccc(Nc2nccc(-c3cc4ccccc4s3)n2)cc1)N1CCC(N2CCCC2)CC1 | binding | competition with immobilised ligand | 1 µM | 88 |
| CN(CCCC(F)(F)F)c1nccc(-c2cnn3ncccc23)n1 | binding |  | 1 µM | 46 |
| O=C(O)c1cc(-c2ccc(C3CCNCC3)cc2)c2ccc(-c3ccc(C(F)(F)F)cc3)cc2c1 | cell-free assay | competition with immobilised ligand | 1 µM | 100 |
| CN(C)c1nccc(-c2cnc3ncccn23)n1 | binding |  | 1 µM | 82 |
| c1cncc(-c2cccc(Nc3nccc(NC4CCCCC4)n3)c2)c1 | binding | competition with immobilised ligand | 10 µM | 14 |
